Assay results reported in ChEMBL document CHEMBL5678817, “FTBMT, a Novel and Selective GPR52 Agonist, Demonstrates Antipsychotic-Like and Procognitive Effects in Rodents, Revealing a Potential Therapeutic Agent for Schizophrenia” (J Pharmacol Exp Ther, 2017).
Active and inactive are the calls of the source. The rule behind the calls is not given here.

Key:
[1] = biological target: Estrogen receptor (Homo sapiens) (UniProt P03372); assay: Inhibition of Estrogen ERalpha receptor (unknown origin) at 10 uM relative to control
Sequence of Estrogen receptor (Homo sapiens) (P03372 whole entry): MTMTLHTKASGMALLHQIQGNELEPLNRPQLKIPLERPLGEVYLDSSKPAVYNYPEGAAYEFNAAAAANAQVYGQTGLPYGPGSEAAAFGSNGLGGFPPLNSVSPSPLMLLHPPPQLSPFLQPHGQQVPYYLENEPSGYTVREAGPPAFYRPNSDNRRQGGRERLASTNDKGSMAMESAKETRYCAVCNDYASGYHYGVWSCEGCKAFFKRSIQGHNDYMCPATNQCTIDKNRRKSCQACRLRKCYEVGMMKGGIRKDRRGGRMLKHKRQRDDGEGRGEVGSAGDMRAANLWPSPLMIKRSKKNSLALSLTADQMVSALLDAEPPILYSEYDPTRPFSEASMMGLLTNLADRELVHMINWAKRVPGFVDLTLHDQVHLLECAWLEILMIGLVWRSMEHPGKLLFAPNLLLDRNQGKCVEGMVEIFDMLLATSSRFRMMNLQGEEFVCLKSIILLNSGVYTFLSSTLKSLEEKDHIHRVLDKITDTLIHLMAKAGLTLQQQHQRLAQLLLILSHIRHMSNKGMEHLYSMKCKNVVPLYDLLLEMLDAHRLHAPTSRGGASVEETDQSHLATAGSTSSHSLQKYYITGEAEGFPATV
In short: (§1)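 Part of a 98-target external biochemical selectivity panel that used radioligand/receptor binding-type assays. Compound tested once at 10 µM. Results are reported as % inhibition versus control; negative values mean stimulation of receptor activity.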

[2] = system: Mus musculus; assay: Pro-cognitive activity in C57BL/6N mouse assessed as increase in c-fos gene expression in hippocampus at 3 to 30 mg/kg, po measured after 2 hrs […]; format: functional, organism-based; settings: dose 3-30 mg/kg
[3] = biological target: 5-hydroxytryptamine receptor 2B (Homo sapiens) (UniProt P41595); assay: Inhibition of Serotonin 5-HT2B receptor (unknown origin) at 10 uM relative to control; in short: as §1
Sequence of 5-hydroxytryptamine receptor 2B (Homo sapiens) (P41595 whole entry): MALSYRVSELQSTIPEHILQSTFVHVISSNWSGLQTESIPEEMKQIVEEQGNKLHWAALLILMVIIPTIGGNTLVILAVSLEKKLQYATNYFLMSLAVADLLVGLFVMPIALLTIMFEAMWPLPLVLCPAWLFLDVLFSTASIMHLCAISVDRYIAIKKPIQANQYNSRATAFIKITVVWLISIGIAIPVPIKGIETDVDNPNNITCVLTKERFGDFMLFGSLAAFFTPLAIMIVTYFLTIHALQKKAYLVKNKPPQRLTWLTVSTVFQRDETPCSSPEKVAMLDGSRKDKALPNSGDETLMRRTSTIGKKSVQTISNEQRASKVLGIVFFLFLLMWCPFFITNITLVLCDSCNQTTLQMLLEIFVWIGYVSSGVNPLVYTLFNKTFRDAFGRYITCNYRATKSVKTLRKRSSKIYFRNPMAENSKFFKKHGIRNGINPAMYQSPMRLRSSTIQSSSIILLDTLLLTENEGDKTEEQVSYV

[4] = biological target: G-protein coupled receptor 52 (Mus musculus) (UniProt P0C5J4); assay: Agonist activity at mouse GPR52 expressed in CHO cells assessed as increase in intracellular cAMP level upto 10 uM incubated for 30 mins by Alphascreen assay; format: functional, cell-based
Sequence of G-protein coupled receptor 52 (Mus musculus) (P0C5J4 whole entry): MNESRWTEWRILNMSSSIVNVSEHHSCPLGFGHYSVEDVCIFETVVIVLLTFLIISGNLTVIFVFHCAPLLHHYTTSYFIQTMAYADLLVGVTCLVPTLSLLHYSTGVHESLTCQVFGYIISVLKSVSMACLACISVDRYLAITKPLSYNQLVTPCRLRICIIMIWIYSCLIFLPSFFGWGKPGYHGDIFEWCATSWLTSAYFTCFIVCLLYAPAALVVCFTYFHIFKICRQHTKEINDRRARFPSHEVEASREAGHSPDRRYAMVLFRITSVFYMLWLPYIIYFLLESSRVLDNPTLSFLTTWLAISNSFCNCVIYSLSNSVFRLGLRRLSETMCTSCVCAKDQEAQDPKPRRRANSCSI
In short: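 CHO cells stably expressing human, mouse or rat GPR52, plus naïve CHO cells, at 10,000 cells/well. Stimulated in cAMP assay buffer for 30 min at 37 °C. Intracellular cAMP read by AlphaScreen.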

[5] = species on record: Homo sapiens; assay: Inhibition of Calcium channel N-type (unknown origin) at 10 uM relative to control
In short: (§2)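 Single-point screen at 10 μM across receptor, ion channel and enzyme binding or activity assays. Expressed as percent inhibition versus control; negative values denote stimulation.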

[6] = species on record: Homo sapiens; assay: Inhibition of Imidazoline I2 receptor (unknown origin) at 10 uM relative to control; in short: as §1
[7] = biological target: Thromboxane A2 receptor (Homo sapiens) (UniProt P21731); assay: Inhibition of Thromboxane A2 receptor (unknown origin) at 10 uM relative to control
Sequence of Thromboxane A2 receptor (Homo sapiens) (P21731 whole entry): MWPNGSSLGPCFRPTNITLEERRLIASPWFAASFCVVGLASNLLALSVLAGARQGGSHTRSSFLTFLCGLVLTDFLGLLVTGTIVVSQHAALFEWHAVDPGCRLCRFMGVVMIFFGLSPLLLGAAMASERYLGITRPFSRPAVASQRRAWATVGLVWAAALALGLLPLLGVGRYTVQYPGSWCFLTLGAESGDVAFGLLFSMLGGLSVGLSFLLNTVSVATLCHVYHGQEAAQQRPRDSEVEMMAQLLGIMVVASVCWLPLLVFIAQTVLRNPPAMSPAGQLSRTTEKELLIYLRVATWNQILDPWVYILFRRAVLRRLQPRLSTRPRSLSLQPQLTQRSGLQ
In short: (§3)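 Binding and enzyme panel run by an outside contractor against receptors, ion channels and enzymes. Each assay used a single 10 μM test concentration, and results are expressed as percent inhibition. A negative value means stimulation of receptor activity or activation of enzyme activity.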

[8] = system: Rattus norvegicus; assay: Pro-cognitive activity in Long-Evans rat at10 mg/kg, po measured after 1 hr by radial arm maze test; format: functional, organism-based; settings: dose 10.0 mg/kg
In short: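 Male Long-Evans rats (9 weeks) were trained on the radial arm maze until they made fewer than two errors on two consecutive days. Errors were re-entries into arms or uneaten pellets, within 5 min. Oral 10 mg/kg or vehicle was given 1 h pretest, and MK-801 0.08 mg/kg s.c. or saline 30 min pretest. Scoring was blinded. n = 8–14.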

[9] = biological target: Glucocorticoid receptor (Homo sapiens) (UniProt P04150); assay: Inhibition of Glucocorticoid receptor (unknown origin) at 10 uM relative to control; in short: as §1
[10] = biological target: Interstitial collagenase (Homo sapiens) (UniProt P03956); assay: Inhibition of MMP1 (unknown origin) at 10 uM relative to control
Sequence of Interstitial collagenase (Homo sapiens) (P03956 whole entry): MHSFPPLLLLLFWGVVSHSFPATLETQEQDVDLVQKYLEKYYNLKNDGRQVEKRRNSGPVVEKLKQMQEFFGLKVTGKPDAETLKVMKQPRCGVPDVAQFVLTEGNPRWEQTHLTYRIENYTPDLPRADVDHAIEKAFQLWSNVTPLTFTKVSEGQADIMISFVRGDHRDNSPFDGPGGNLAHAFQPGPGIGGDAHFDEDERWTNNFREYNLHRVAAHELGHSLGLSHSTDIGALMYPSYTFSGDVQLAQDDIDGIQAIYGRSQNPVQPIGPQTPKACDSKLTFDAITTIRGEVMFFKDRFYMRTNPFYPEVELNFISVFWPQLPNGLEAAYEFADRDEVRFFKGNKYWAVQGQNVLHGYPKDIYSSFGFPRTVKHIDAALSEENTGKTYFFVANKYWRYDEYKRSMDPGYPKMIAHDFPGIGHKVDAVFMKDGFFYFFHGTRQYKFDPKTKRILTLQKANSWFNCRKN
In short: (§4)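 Enzyme activity assays from the same 98-target biochemical panel. Single test concentration of 10 µM. Read-out is % inhibition of enzyme activity relative to control; negative percentages indicate activation of the enzyme.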

[11] = biological target: Substance-P receptor (Homo sapiens) (UniProt P25103); assay: Inhibition of Tachykinin NK1 receptor (unknown origin) at 10 uM relative to control; in short: as §3
Sequence of Substance-P receptor (Homo sapiens) (P25103 whole entry): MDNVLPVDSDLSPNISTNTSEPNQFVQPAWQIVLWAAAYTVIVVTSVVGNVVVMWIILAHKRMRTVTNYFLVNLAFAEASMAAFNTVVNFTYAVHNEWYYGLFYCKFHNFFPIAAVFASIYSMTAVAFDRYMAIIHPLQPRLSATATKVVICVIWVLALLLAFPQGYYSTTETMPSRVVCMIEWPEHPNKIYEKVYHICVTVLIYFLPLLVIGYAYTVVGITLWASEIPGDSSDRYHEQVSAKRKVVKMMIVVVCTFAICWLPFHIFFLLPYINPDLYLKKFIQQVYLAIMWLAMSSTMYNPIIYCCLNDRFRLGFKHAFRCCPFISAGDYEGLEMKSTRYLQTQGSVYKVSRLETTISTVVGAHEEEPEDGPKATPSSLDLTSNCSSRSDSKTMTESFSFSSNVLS

[12] = biological target: Muscarinic acetylcholine receptor M3 (Homo sapiens) (UniProt P20309); assay: Inhibition of Muscarinic M3 receptor (unknown origin) at 10 uM relative to control; in short: as §1
[13] = biological target: G-protein coupled receptor 52 (Mus musculus) (UniProt P0C5J4); assay: […] agonist activity at GPR52 in ICR mouse assessed as increase in DARPP-32 phosphorylation at thr34 residue upto 1 uM incubated for 5 mins; format: functional
In short: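 Acute 500 μm coronal NAc slices from male ICR mice (8–10 weeks) recovered 60 min at 30 °C in oxygenated Krebs-HCO3 pH 7.4 (adenosine deaminase for first 30 min). Exposed 5 min to 0.01–1 μM, frozen, denatured in 1% SDS with 50 mM NaF. Phospho-Thr34 and total DARPP32 quantified by Western blot densitometry; n = 9.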

[14] = system: Mus musculus; assay: Antipsychotic activity in C57BL/6N mouse assessed as increase in c-fos positive cells in frontal cortex at 30 mg/kg, po measured for 2 hrs by immunohistochemistry analysis; format: functional, organism-based
[15] = biological target: Androgen receptor (Homo sapiens) (UniProt P10275); assay: Inhibition of Androgen receptor (unknown origin) at 10 uM relative to control; in short: as §2
[16] = biological target: Mu-type opioid receptor (Homo sapiens) (UniProt P35372); assay: Inhibition of mu opioid receptor (unknown origin) at 10 uM relative to control; in short: as §3
Sequence of Mu-type opioid receptor (Homo sapiens) (P35372 whole entry): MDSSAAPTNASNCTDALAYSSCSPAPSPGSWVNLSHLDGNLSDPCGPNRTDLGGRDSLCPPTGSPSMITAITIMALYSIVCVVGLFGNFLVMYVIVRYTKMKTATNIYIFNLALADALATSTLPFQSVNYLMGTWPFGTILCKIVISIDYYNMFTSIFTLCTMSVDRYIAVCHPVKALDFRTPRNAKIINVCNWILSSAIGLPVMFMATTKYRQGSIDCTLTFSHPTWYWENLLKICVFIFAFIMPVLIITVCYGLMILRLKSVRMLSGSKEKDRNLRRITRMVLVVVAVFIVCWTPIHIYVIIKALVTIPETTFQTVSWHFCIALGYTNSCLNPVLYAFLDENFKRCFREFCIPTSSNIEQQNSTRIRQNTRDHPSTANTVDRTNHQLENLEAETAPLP

[17] = biological target: cGMP-specific 3',5'-cyclic phosphodiesterase (Homo sapiens) (UniProt O76074); assay: Inhibition of PDE5 (unknown origin) at 10 uM relative to control; in short: as §4
[18] = biological target: T1, G protein-coupled receptor 52 (Rattus norvegicus) (UniProt A0A8I5ZQK1); assay: Agonist activity at GPR52 in rat Striatal neuron assessed as increase in NMDA-stimulated GABA release […] followed by NMDA-stimulation and measured after 20 mins by scintillation counter analysis; format: cell-based; settings: filed as agonist, time 60.0 min
T1 sequence (A0A8I5ZQK1 as listed by the source): as the sequence (P0C5J4 whole entry) above, with M14V, E250D, E333Q, A342G, Q348R counted along it

[19] = biological target: T1, G protein-coupled receptor 52 (Rattus norvegicus); assay: Agonist activity at GPR52 in rat Striatal neuron assessed as increase in Egr-2 mRNA expression by RT-PCR analysis; format: cell-based; settings: filed as agonist
In short: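 Rat primary striatal neurons (E18–19), used at DIV 13–16. Treated in HBSS with 5 mM HEPES pH 7.5 and 0.5% fatty-acid-free BSA for 15 or 60 min at 37 °C. Cells were homogenized in RLT buffer and IEG mRNA was quantified by qPCR using absolute or ΔΔCt relative quantification.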

[20] = species on record: Homo sapiens; assay: Inhibition of EGF receptor (unknown origin) at 10 uM relative to control; in short: as §4
[21] = biological target: MAO-B (amine oxidase [flavin-containing] B) (Homo sapiens, UniProt P27338); assay: Inhibition of MAO-B (unknown origin) at 10 uM relative to control; in short: as §4
[22] = biological target: Alpha-2B adrenergic receptor (Homo sapiens) (UniProt P18089); assay: Inhibition of Adrenergic alpha2B receptor (unknown origin) at 10 uM relative to control; in short: as §2
Sequence of Alpha-2B adrenergic receptor (Homo sapiens) (P18089 whole entry): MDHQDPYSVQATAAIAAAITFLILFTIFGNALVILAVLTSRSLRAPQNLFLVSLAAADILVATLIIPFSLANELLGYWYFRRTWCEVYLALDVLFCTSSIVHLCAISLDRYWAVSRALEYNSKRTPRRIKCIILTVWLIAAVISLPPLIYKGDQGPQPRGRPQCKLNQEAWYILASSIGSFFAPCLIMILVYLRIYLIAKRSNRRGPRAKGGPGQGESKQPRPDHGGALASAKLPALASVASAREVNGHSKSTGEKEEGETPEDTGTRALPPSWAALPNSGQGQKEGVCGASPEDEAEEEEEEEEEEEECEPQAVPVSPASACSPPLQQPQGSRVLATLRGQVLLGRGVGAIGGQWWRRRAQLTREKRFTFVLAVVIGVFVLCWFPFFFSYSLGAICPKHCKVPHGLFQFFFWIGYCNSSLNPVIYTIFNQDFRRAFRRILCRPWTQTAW

[23] = biological target: Sodium-dependent noradrenaline transporter (Homo sapiens) (UniProt P23975); assay: Inhibition of Norepinephrine transporter (unknown origin) at 10 uM relative to control; in short: as §1
Sequence of Sodium-dependent noradrenaline transporter (Homo sapiens) (P23975 whole entry): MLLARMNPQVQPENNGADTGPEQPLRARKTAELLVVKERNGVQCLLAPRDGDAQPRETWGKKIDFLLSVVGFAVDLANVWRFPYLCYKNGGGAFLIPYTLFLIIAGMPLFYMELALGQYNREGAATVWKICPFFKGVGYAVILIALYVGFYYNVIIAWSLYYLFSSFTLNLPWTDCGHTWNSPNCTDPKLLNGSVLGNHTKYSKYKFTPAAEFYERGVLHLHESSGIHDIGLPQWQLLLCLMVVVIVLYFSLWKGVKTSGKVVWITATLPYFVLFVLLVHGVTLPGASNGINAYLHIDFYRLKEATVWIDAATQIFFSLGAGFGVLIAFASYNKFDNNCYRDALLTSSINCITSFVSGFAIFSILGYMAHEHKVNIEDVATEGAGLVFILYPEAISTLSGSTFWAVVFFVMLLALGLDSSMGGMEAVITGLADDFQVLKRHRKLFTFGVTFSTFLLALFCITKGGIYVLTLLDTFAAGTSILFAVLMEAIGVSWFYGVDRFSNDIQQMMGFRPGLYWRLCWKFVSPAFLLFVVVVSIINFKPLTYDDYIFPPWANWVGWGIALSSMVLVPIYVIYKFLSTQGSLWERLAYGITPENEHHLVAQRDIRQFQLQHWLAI

[24] = biological target: 3-oxo-5-alpha-steroid 4-dehydrogenase 1 (Homo sapiens) (UniProt P18405); assay: Inhibition of Steroid 5alpha-reductase 1 (unknown origin) at 10 uM relative to control; in short: as §3
Sequence of 3-oxo-5-alpha-steroid 4-dehydrogenase 1 (Homo sapiens) (P18405 whole entry): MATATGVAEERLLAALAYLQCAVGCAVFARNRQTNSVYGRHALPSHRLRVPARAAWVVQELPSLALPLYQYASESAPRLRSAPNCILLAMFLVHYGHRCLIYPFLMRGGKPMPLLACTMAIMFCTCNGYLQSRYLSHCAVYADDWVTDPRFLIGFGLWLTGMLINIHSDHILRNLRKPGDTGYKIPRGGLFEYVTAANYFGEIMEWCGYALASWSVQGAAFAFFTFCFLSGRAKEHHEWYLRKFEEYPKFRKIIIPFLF

[25] = biological target: Adenosine receptor A1 (Homo sapiens) (UniProt P30542); assay: Inhibition of Adenosine A1 receptor (unknown origin) at 10 uM relative to control; in short: as §2
Sequence of Adenosine receptor A1 (Homo sapiens) (P30542 whole entry): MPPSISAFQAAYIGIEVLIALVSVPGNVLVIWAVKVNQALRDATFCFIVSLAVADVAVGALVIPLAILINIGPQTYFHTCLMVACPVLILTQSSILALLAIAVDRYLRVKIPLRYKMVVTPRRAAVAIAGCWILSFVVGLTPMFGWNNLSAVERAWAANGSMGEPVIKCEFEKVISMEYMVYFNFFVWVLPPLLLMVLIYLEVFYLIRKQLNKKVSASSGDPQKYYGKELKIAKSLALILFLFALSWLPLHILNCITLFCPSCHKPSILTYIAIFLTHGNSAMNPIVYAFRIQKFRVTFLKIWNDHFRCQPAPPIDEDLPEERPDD

[26] = biological target: Voltage-gated L-type calcium channel (Homo sapiens, UniProt O60840+Q01668+Q13698+Q13936); assay: Inhibition of Calcium channel L-type (unknown origin) at 10 uM in presence of benzothiazepine relative to control; format: protein assay; settings: probe benzothiazepine; in short: as §2

Question: For `Cc1cc(-n2nc(Cc3cc(F)cc(C(F)(F)F)c3)nc2C)ccc1C(N)=O` [TP-024], which inhibition [1] is on record?
Answer: Its inhibition is -9%.

Question: And the Activity [2]?
Answer: Its Activity is “Active”.

Question: And the inhibition [3]?
Answer: Its inhibition is 6%.

Question: And the Activity [4]?
Answer: Its Activity is “inactive”.

Question: And the inhibition [5]?
Answer: Its inhibition is -9%.

Question: What about the inhibition [6] of the same molecule?
Answer: Its inhibition is 6%.

Question: What about the inhibition [7] of the same molecule?
Answer: The inhibition was -6%.

Question: What about the Activity [8] of the same molecule?
Answer: Its Activity is “Active”.

Question: What about the inhibition [9] of the same molecule?
Answer: The inhibition was 12%.

Question: And the inhibition [10]?
Answer: Its inhibition is -3%.

Question: And the inhibition [11]?
Answer: Its inhibition is 4%.

Question: What about the inhibition [12] of the same molecule?
Answer: Its inhibition is -6%.

Question: What about the Activity [13] of the same molecule?
Answer: Its Activity is “Active”.

Question: What about the Activity [14] of the same molecule?
Answer: The Activity was “Active”.

Question: And the inhibition [15]?
Answer: Its inhibition is 5%.

Question: What about the inhibition [16] of the same molecule?
Answer: The inhibition was -10%.

Question: What about the inhibition [17] of the same molecule?
Answer: The inhibition was 24%.

Question: And the Activity [18]?
Answer: Its Activity is “Active”.

Question: What about the Activity [19] of the same molecule?
Answer: The Activity was “Active”.

Question: What about the inhibition [20] of the same molecule?
Answer: Its inhibition is -1%.

Question: And the inhibition at 10 µM [21]?
Answer: The inhibition at 10 µM was 26%.

Question: And the inhibition [22]?
Answer: The inhibition was 5%.

Question: What about the inhibition [23] of the same molecule?
Answer: Its inhibition is 10%.

Question: What about the inhibition [24] of the same molecule?
Answer: The inhibition was 0%.

Question: What about the inhibition [25] of the same molecule?
Answer: The inhibition was 33%.

Question: And the inhibition at 10 µM [26]?
Answer: Its inhibition at 10 µM is 19%.
